The test system of experiment [1] is B.cepacia NCTC 10661 sensitive. The experiment in a line: MIC by microbroth dilution. Type of experiment: cell-based. Put shortly:
(§1)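 Broth microdilution per international standard ISO […]. The panel covered clinical isolates and NCTC/ATCC control organisms, including resistant phenotypes, and ampicillin was run alongside as comparator.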

Experiment [2] relates to E. faecalis ATCC 51299 vanB resistant. The experiment in a line: MIC by microbroth dilution. Type of experiment: cell-based, Enterococcus faecalis. Put shortly: as §1
The test system of experiment [3] is S. aureus NCTC 12493 mecA resistant. The experiment in a line: MIC by microbroth dilution. Type of experiment: cell-based. The essentials:
as §1

Experiment [4] has as its system K. pneumoniae 21856 sensitive. The experiment in a line: MIC by microbroth dilution. In kind it is cell-based, Klebsiella pneumoniae. Put shortly:
as §1

Another experiment relates to A.baumannii572 sensitive. The experiment in a line: MIC by microbroth dilution. Type of experiment: cell-based, Acinetobacter baumannii. Put shortly:
as §1

The test system of experiment [5] is P. aeruginosa ATCC 27853 sensitive. The experiment in a line: MIC by microbroth dilution. In kind it is cell-based, Pseudomonas aeruginosa. Put shortly:
as §1

Experiment [6] has as its system E. faecalisATCC 29212 sensitive. The experiment in a line: MIC by microbroth dilution. Type of experiment: cell-based, Enterococcus faecalis. Put shortly: as §1
For another experiment, the target named is P. aeruginosa PheRS (Pseudomonas aeruginosa, UniProt Q9I0A3). The experiment in a line: tRNA aminoacylation scintillation proximity assay, P. aeruginosa PheRS. In kind it is biochemical. Put shortly: (§2)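 E. coli tRNA was added and incubated 1 h at 37 °C, then stopped with EDTA. Poly-L-lysine yttrium silicate SPA beads in citric acid were added for 1 h before scintillation counting. DMSO-only controls were included, and IC50 came from a sigmoidal dose-response fit.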

Another experiment has as its target S. pneumonia PheRS (Streptococcus pneumoniae, UniProt Q97S36). The experiment in a line: tRNA aminoacylation scintillation proximity assay, S. pneumonia PheRS. In kind it is biochemical. Put shortly:
as §2

Experiment [7] deals with E. coli ATCC 25922 sensitive. The experiment in a line: MIC by microbroth dilution. In kind it is cell-based. The essentials:
as §1

Experiment [8] deals with S.enteritidis8204 sensitive. The experiment in a line: MIC by microbroth dilution. Type of experiment: cell-based, Salmonella enteritidis. Put shortly:
as §1

For experiment [9], the system named is P. mirabilis NCTC 10975 sensitive. The experiment in a line: MIC by microbroth dilution. Type of experiment: cell-based, Proteus mirabilis. Put shortly: as §1
Experiment [10] concerns E. faecalis NCTC 12201 vanA resistant. The experiment in a line: MIC by microbroth dilution. Type of experiment: cell-based, Enterococcus faecalis. The essentials:
as §1

Experiment [11] concerns S. aureus SH1000 sensitive strain. The experiment in a line: MIC against S. aureus SH1000 sensitive strain. Type of experiment: cell-based, Staphylococcus aureus. The note with it: for MIC: Staphylococcus aureus, read-out: MIC S. aureus Sensitive SH1000.
Experiment [12] concerns S. aureus ATCC 29213 sensitive. The experiment in a line: MIC by microbroth dilution. Type of experiment: cell-based. The essentials:
as §1

Experiment [13] has as its system E. faecalis sensitive and vanA and vanB resistant strains. The experiment in a line: MIC by microbroth dilution, summary in text for E. faecalis strains. The note with it: Enterococcus faecalis, read-out: moderate inhibitory activity (MIC). Type of experiment: cell-based. The essentials:
as §1

The test system of experiment [14] is the tested bacteria (variety of clinically important pathogens). The experiment in a line: MIC by microbroth dilution, summary in text for the panel of pathogens. The settings on record: read-out: MIC, no inhibitory activity. Type of experiment: cell-based.
The test system of experiment [15] is E. faecium 16568 sensitive. The experiment in a line: MIC by microbroth dilution. In kind it is cell-based. The settings on record: Enterococcus faecium. Put shortly: as §1
[16] abbreviates: Enterococcus faecalis, ATCC51299.
Setting [17] is: Staphylococcus aureus, NCTC12493.
[18] abbreviates: Pseudomonas aeruginosa, ATCC27853.
Where [19] appears, read: Enterococcus faecalis, ATCC29212.
Where [20] appears, read: Enterococcus faecalis, NCTC12201.
The mark [21] stands for this setting: Staphylococcus aureus, ATCC29213.

≈ marks a conversion by molar mass, not a printed value. Read-outs that look alike come from different tables or passages of the source. Where only a bound is given, the exact number is not on record here.

The record followed here is PMC6959494 (Egyptian journal of chemistry, 2018).

Sequence of S. pneumonia PheRS (Q97S36 whole entry): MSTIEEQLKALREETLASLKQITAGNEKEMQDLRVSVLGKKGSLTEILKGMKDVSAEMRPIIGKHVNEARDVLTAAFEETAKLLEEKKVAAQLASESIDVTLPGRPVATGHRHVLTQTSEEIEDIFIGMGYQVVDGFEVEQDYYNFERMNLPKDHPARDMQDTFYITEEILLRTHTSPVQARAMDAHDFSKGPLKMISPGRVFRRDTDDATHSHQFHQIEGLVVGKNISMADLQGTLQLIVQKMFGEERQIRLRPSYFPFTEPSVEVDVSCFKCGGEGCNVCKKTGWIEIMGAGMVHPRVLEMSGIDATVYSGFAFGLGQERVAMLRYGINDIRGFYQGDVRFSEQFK
Sequence of S. pneumonia PheRS (Q97S34 whole entry, further chain): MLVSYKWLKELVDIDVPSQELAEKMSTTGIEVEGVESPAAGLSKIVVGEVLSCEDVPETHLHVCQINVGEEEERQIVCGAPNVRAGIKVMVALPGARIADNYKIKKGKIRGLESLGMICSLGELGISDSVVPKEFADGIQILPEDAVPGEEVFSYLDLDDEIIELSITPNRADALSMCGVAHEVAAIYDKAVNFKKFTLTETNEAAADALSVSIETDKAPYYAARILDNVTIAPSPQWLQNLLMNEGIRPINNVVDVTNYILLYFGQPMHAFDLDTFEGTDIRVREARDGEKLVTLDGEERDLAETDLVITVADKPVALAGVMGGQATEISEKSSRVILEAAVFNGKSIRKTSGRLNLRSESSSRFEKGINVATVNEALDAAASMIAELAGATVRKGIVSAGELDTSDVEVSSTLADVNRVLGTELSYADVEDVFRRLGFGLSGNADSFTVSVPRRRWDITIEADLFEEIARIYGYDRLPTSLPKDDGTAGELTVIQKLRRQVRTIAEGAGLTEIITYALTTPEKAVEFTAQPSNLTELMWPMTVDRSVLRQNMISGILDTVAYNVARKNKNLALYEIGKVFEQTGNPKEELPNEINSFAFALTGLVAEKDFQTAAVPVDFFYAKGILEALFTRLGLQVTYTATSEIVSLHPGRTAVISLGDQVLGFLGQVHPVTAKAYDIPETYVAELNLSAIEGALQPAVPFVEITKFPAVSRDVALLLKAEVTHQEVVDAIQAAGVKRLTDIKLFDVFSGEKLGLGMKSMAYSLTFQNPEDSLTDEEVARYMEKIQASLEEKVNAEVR
Sequence of P. aeruginosa PheRS (Q9I0A3 whole entry): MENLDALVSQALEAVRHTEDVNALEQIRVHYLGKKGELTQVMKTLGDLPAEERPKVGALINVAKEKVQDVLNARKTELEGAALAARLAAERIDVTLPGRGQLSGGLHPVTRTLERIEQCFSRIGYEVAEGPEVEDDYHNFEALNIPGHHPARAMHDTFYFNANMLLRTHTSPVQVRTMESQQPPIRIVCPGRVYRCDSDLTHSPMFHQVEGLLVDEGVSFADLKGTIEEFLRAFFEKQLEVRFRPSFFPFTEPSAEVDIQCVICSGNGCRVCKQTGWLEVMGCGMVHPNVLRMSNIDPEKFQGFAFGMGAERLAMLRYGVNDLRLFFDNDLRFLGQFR
Sequence of P. aeruginosa PheRS (Q9I0A4 whole entry partner): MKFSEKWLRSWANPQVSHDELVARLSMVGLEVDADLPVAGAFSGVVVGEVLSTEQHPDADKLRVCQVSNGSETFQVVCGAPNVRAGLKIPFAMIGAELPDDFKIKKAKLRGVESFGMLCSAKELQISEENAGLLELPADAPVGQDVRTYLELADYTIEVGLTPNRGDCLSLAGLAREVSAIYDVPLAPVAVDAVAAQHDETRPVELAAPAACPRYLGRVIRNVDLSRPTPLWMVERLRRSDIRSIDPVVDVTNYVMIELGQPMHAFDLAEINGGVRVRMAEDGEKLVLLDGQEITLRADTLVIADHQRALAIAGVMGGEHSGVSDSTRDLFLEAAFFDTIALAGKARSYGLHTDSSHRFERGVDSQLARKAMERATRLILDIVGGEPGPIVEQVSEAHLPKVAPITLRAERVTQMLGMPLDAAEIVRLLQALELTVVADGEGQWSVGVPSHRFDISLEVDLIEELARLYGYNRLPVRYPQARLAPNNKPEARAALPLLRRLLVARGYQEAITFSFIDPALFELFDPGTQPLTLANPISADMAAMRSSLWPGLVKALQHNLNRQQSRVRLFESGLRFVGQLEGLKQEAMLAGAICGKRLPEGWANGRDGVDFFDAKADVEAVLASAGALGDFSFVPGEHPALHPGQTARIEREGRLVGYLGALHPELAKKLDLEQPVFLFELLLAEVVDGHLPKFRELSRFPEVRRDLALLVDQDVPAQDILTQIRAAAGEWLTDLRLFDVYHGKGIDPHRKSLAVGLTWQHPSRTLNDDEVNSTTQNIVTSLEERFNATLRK

With `O=C(Nc1nnc(CCn2cnc3ccccc32)s1)c1ccc(F)cc1` [11b, N-(5-(2-(1H-benzimidazol-1-yl)ethyl)-1.3.4-thiadiazol-2-yl)-4fluorobenzamide], the MIC is over 128 µg/mL in [1]; 64 µg/mL (≈ 174 µM) in experiment [2] (E. faecalis ATCC 51299 vanB resistant); 128 µg/mL (≈ 348 µM) in experiment [3] (S. aureus NCTC 12493 mecA resistant); over 128 µg/mL in [4] (K. pneumoniae 21856 sensitive); over 128 µg/mL in the experiment on A.baumannii572 sensitive (A.baumannii572 sensitive); over 128 µg/mL in experiment [5] (P. aeruginosa ATCC 27853 sensitive). In addition, the MIC in [6] (E. faecalis ATCC 29212 sensitive) is 64 µg/mL (≈ 174 µM); in [7] (E. coli ATCC 25922 sensitive), over 128 µg/mL; in experiment [8] (S.enteritidis8204 sensitive), over 128 µg/mL; in [9] (P. mirabilis NCTC 10975 sensitive), over 128 µg/mL; in experiment [10] (E. faecalis NCTC 12201 vanA resistant) it was 32 µg/mL (≈ 87.1 µM); in [12] (S. aureus ATCC 29213 sensitive), over 128 µg/mL. Also, the IC50 at P. aeruginosa PheRS (read-out: P. aeruginosa PheRS IC50, aminoacylation SPA, 0.08 μM enzyme) came to 907 µM; at S. pneumonia PheRS (read-out: S. pneumonia PheRS IC50, aminoacylation SPA, 0.2 μM enzyme), 685 µM. For the same molecule, the “MIC S. aureus Sensitive SH1000” value in experiment [11] (S. aureus SH1000 sensitive strain) was over 128 µg/mL.
Turning to `CCSc1nnc(CCCn2cnc3c(N)ncnc32)n1-c1ccccc1` [17a, 9-(3-(5-(Ethylthio)-4-phenyl-4H-1,2,4-triazol-3-yl)propyl)-9H-purin-6-amine], the MIC was 32 to 64 µg/mL (≈ 84.1 to 168 µM) in [13]; 64 µg/mL (≈ 168 µM) in experiment [2] (setting [16]); 128 µg/mL (≈ 336 µM) in experiment [3] (setting [17]); over 128 µg/mL in experiment [4] (Klebsiella pneumoniae); at least 128 µg/mL in experiment [14]; over 128 µg/mL against A.baumannii572 sensitive (Acinetobacter baumannii). The MIC is over 128 µg/mL in experiment [5] (setting [18]); over 128 µg/mL in [6] (setting [19]); over 128 µg/mL in [7] (Escherichia coli, ATCC25922); over 128 µg/mL in experiment [8] (Salmonella enterica); over 128 µg/mL in [9] (Proteus mirabilis, NCTC10975); 64 µg/mL (≈ 168 µM) in [10] (setting [20]). The MIC in experiment [11] and in experiment [12] (setting [21]) was over 128 µg/mL throughout. The figures for the IC50 on P. aeruginosa PheRS and against S. pneumonia PheRS were 199 µM and 619 µM, respectively.
`COc1cc(OC)cc(C(=O)Nc2nnc(CCn3cnc4ccccc43)s2)c1` [11a, N-(5-(2-(1H-benzimidazol-1-yl)ethyl)-1,3,4-thiadiazol-2-yl)-3,5-dimethoxybenzamide]: the IC50 against P. aeruginosa PheRS amounted to 742 µM; at S. pneumonia PheRS, 345 µM. Also, in experiment [11], the MIC was over 128 µg/mL.
Turning to `CCCSc1nnc(CCCn2cnc3c(N)ncnc32)n1-c1ccccc1` [17b, 9-(3-(4-Phenyl-5-(propylthio)-4H-1,2,4-triazol-3-yl)propyl)-9H-purin-6-amine], the MIC in experiment [2] (setting [16]) is over 128 µg/mL; in experiment [3] (setting [17]), over 128 µg/mL; in [4] (Klebsiella pneumoniae), over 128 µg/mL; in experiment [14], at least 128 µg/mL; with A.baumannii572 sensitive (Acinetobacter baumannii), over 128 µg/mL; in [5] (setting [18]), over 128 µg/mL. Moreover, the MIC in experiment [6] (setting [19]) was over 128 µg/mL; in experiment [15] it was over 128 µg/mL; in experiment [7] (Escherichia coli, ATCC25922), over 128 µg/mL; in [8] (Salmonella enterica), over 128 µg/mL; in experiment [9] (Proteus mirabilis, NCTC10975) it was over 128 µg/mL; in experiment [10] (setting [20]), over 128 µg/mL. Moreover, the MIC in [11] and in [12] (setting [21]) was over 128 µg/mL each time. Besides, the IC50 amounted to 294 µM against P. aeruginosa PheRS and 686 µM on S. pneumonia PheRS.
Consider `CC1(C)S[C@@H]2[C@H](NC(=O)[C@H](N)c3ccccc3)C(=O)N2[C@H]1C(=O)O` [Amp, ampicillin, reference compound], for which the MIC in experiment [3] (setting [17]) is over 128 µg/mL; in experiment [4] (Klebsiella pneumoniae), over 128 µg/mL; in the experiment with A.baumannii572 sensitive (Acinetobacter baumannii), over 128 µg/mL; in experiment [5] (setting [18]) it was over 128 µg/mL; in experiment [15] it was 4 µg/mL (≈ 11.4 µM); in experiment [9] (Proteus mirabilis, NCTC10975), over 128 µg/mL. The MIC in experiment [10] (setting [20]) turned out to be 16 µg/mL (≈ 45.8 µM); in experiment [12] (setting [21]) it was 4 µg/mL (≈ 11.4 µM).
Turning to `CCSc1nnc(CCCn2cnc3ccccc32)n1-c1ccccc1` [16a, 1-(3-(5-(Ethylthio)-4-phenyl-4H-1,2,4-triazol-3-yl)propyl)-1H-benzimidazole], the MIC in experiment [2] (setting [16]) was over 128 µg/mL; in experiment [3] (setting [17]) it was over 128 µg/mL; in experiment [4] (Klebsiella pneumoniae), over 128 µg/mL; in experiment [14], at least 128 µg/mL; in the experiment with A.baumannii572 sensitive (Acinetobacter baumannii), over 128 µg/mL; in experiment [5] (setting [18]) it was over 128 µg/mL. Further, the MIC was over 128 µg/mL in experiment [6] (setting [19]); over 128 µg/mL in experiment [15]; over 128 µg/mL in experiment [7] (Escherichia coli, ATCC25922); over 128 µg/mL in [8] (Salmonella enterica); over 128 µg/mL in experiment [9] (Proteus mirabilis, NCTC10975); over 128 µg/mL in [10] (setting [20]). In addition, the MIC in experiment [11] and in [12] (setting [21]) was over 128 µg/mL in each case. Further, the results for the IC50 on P. aeruginosa PheRS and on S. pneumonia PheRS were 343 µM and 561 µM, respectively.
Regarding `CCCSc1nnc(CCCn2cnc3ccccc32)n1-c1ccccc1` [16b, 1-(3-(4-Phenyl-5-(propylthio)-4H-1,2,4-triazol-3-yl)propyl)1H-benzimidazole], the IC50 against P. aeruginosa PheRS was 375 µM; at S. pneumonia PheRS, 390 µM. Further, the MIC in experiment [11] is over 128 µg/mL.
